Among the data in PubChem BioAssay AID686939 (The Scripps Research Institute Molecular Screening Center, 2013) are activation values, retold here.

Structures are written as SMILES. Among all 3,500 compounds or so, about 1,400 (40%) were called active. The set was probably picked from earlier hits. The list is a sample of the results. A number with no mark means an inactive call.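 Rule for the calls: active = activation above the solvent-only control well mean plus 3 SD, averaged across control plates (cut at about 5.2% in these data); inactive = the rest.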

The nature of this assay: GAL4-VP16 luciferase reporter activation, counter-screen for SMARCA2 (BRM) activator project, cell-based, pG5luc, luminescence, high throughput (AID 686939). The conditions noted are these: HEK293 GAL4-VP16 pG5luc reporter, at 9.1 µM, stronger effect = higher value, scaled: DMSO wells 0%, SAHA wells 100%. A digest of the protocol: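 Assay system: 293 cells carrying GAL4-VP16 plus UAS-luciferase reporter | Read-out basis: Percent activation scaled between DMSO (0%) and SAHA (100%) control medians | Times: 24 h exposure, 37 °C, 5% CO2, One-Glo 15 min RT | Signal: Luciferase luminescence after One-Glo reagent addition | Compound: One dose, 9.1 µM nominal | Repeats: Each compound tested in triplicate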
In general terms: Reporter assays use an easily measured gene product as a stand-in for the process of interest.
For `O=C(Nc1cccc([N+](=O)[O-])c1)c1ccc2c(c1)OCO2`, the activation is 8.02% (active).
The same measure for `O=C(NCc1ccccn1)c1cnc2sccn2c1=O`: 2.95%; for `CCN(CC)C(=O)CSc1nnc(-c2cccc(OC)c2)o1`: 2.98%; for `Oc1cccc2ccc(/C=C/c3ccc(Br)s3)nc12`: 8.85% (active).
Take `CC(=O)Nc1ccc(Nc2c3ccccc3nc3ccccc23)cc1`: the activation is 1.5%.
For `CCCCCCOC(=O)NCC(O)c1ccccc1` (stereo not drawn), the activation is 9.46% (active).
The same measure for `COc1ccc(-c2cc(-c3ccc(N)cc3)nc(N)c2C#N)cc1OC`: 3.72%; for `Cc1ccc(F)c(NC(=O)CCc2ccccc2)c1`: 5.92% (active); for `CCCC(=O)N1c2ccc(-c3csc(N)n3)cc2CC1C` (stereo not drawn): 13.6% (active).
The same measure for `COc1ccc2nc(/N=C(\N)NC(=O)Nc3ccccc3)nc(C)c2c1`: -0.04%; for `CCOC(=O)C(C)n1cnc2c(nnn2-c2cccc(OC)c2)c1=O` (stereo not drawn): 4.04%; for `COC(=O)Cc1nnn2c1[C@H](C)[C@H](c1ccccc1[N+](=O)[O-])OCC2`: 1.5%.
The same measure for `Cc1ccc(S(=O)(=O)NC(C)C(=O)NCc2ccc(Cl)cc2)cc1` (stereo not drawn): -0.12%; for `Cc1cc2oc3ccc(NCCC4CCCN4C)cc3c(=O)c2cc1C` (stereo not drawn): 6.3% (active).
For the molecule `COc1ccc(OCCCC(=O)NCCc2ccccc2)cc1`, the activation is 1.27%.
Under `CN(C)S(=O)(=O)c1ccc2oc(SCC(=O)Nc3ccccc3F)nc2c1` stands 13.2% (active); under `Cn1sc(=O)c2cc(S(=O)(=O)NC3CC3)ccc21`, 1.24%.
The same measure for `O=C(Nc1nnc(CCc2ccccc2)s1)C1CCCO1` (stereo not drawn): 0.86%; for `Cc1ccc(C(=O)NNC(=O)c2cccs2)cc1`: 6.36% (active).
Under `COc1ccc(C(=O)NC2=NCCS2)c(OC)c1` stands 12.2% (active); under `CCc1c(C)c2ccc(OC3CCCCC3=O)cc2oc1=O` (stereo not drawn), 2.57%; under `CN(C)CCNC(=O)c1cccc(-c2cnc3c(NC=O)cc(-c4cccc(C(F)(F)F)c4)cn23)c1`, 1.42%.
In the case of `C=CC(=O)OCCOCCOCCOCCOC(=O)C=C`, the activation was 3.33%.
Under `CC(=O)Oc1ccc(C(=O)Nc2nccs2)cc1` stands 5%; under `COc1ccc(C)cc1S(=O)(=O)N(CC(=O)Nc1cccc([N+](=O)[O-])c1)c1ccc(C)cc1`, -1.27%; under `COc1ccc(C(CNC(=O)c2ccc(S(=O)(=O)Nc3ccccc3F)cc2)N(C)C)cc1` (stereo not drawn), -0.57%.
On to `O=C(Nc1cccc([N+](=O)[O-])c1)N1CCc2ccccc2C1`, for which the activation was 4.55%.
Under `CCCCn1nnnc1C(c1cc2ccccc2o1)N(C)Cc1ccc(Cl)c(Cl)c1` (stereo not drawn) stands 1.67%.
Under `COc1ccc(-c2csc(Cc3nc(O)cs3)n2)cc1` stands 19.6% (active); under `CC(C)c1ccc(NC(=S)NC2CC3C=CC2C3)cc1` (stereo not drawn), 8.15% (active); under `CN1CCN(CCCNC(=O)c2ccc(/C=C3\Oc4ccccc4N(Cc4ccc(Cl)cc4)C3=O)cc2)CC1`, 2.16%.
The same measure for `O=C(c1cccs1)C1C(c2ccc(Br)cc2)NC(=S)NC1(O)C(F)(F)F` (stereo not drawn): 2.08%; for `COC(=O)c1ccc(/C=C2/C(=O)Oc3ccccc32)cc1`: -0.16%; for `COc1ccc2ccccc2c1CNCc1ccccn1`: 4.06%.
Consider `Cc1n[nH]c(=O)nc1N/N=C/c1cccs1`, for which the activation was 2.94%.
The same measure for `CCCOc1ccc(-c2nc(N)n[nH]2)cc1`: 6.36% (active); for `Cc1ccc(Nc2nc(Cl)c(C=O)s2)cc1`: 3.07%.
Take `O=C(CCCc1ccccc1)NCc1ccccc1`: the activation is 2.83%.
Turning to `Cn1c(-c2ccc(F)cc2)cc2onc(-c3ccccc3Cl)c2c1=O`, the activation was 9.37% (active).
Under `CC1(C)CC(=O)C=C(NCCCNC2CCCCC2)C1` stands -0.02%; under `Cc1ccsc1C(=O)N/N=C/c1ccc([N+](=O)[O-])cc1`, 14.2% (active); under `O=C1Cc2cc(S(=O)(=O)Nc3cccc(F)c3)ccc2N1`, 1.09%.
Under `CCC1CCC/C1=N\NC(=O)c1ccc(Cl)cc1` (stereo not drawn) stands 0.4%; under `COc1ccc(/C=N/NC(=O)c2cc(-c3cccc(C)c3)nc3ccccc23)cc1O`, 7.74% (active); under `Fc1ccc(/C=N/Nc2nc(-c3cccnc3)nc3ccccc23)cc1`, 8.57% (active).
The same measure for `COCn1c(COc2ccccc2)nc2ccccc21`: 3.98%; for `O=C(NC1CCCC1)C(=O)c1c[nH]c2ccccc12`: 6.44% (active).
In the case of `CN(C)C(=S)N=c1ssc(=S)n1Cc1ccco1`, the activation is 11.9% (active).
The same measure for `Cc1cc(C)c2nc3nc(C)cc(C)c3c(N)c2c1`: 3.96%; for `O=C(Nc1ccc2c(c1)CCC2)c1ccc(Br)s1`: 5.57% (active).
Regarding `Cc1nc(-c2nnc(SCC(=O)Nc3cc(C(F)(F)F)cc(C(F)(F)F)c3)n2C)cs1`, the activation was -1.04%.
Under `COc1ccc(C(=O)N/N=c2\oc3ccccc3cc2C(N)=O)cc1` stands 2.08%; under `Cc1nnc(NC(=O)Cn2c(=O)sc3ccccc32)s1`, 0.78%.
Regarding `Cc1cc(C)c2nc(NC(=O)C3CCCO3)sc2c1` (stereo not drawn), the activation was 7.97% (active).
The same measure for `COc1ccccc1OCC(=O)O/N=C(\N)c1ccccn1`: 4.97%; for `Cc1cccc(-n2c(O)c(C=Nc3ccccc3N)c(=O)[nH]c2=O)c1`: 6.14% (active); for `CCc1cc2c(=O)c(-c3ccon3)c(N)oc2cc1OC`: 5.65% (active).
The same measure for `COCC1CCN(C(=O)C2CCC(=O)N(Cc3cccc(C(F)(F)F)c3)C2)CC1` (stereo not drawn): 1.34%.
Regarding `CCOc1cc(NC(=S)NCCCOC)c(OCC)cc1NC(=O)c1ccco1`, the activation is -0.82%.
Under `COc1cc(/C=N/NC(=O)c2ccccc2)ccc1OS(=O)(=O)c1ccccc1` stands 0.14%.
`CC1CCCCC1NC(=O)CN1CCC(O)(c2ccc3c(c2)OCO3)CC1` (stereo not drawn): the activation is 4.35%.
`COc1ccc(CC2c3cc(OC)c(OC)cc3CC[N+]2(C)CCC(=O)OCCCCCOC(=O)CC[N+]2(C)CCc3cc(OC)c(OC)cc3C2Cc2ccc(OC)c(OC)c2)cc1OC` (stereo not drawn): the activation is 1.23%.
Take `COc1ccc(/C=C/C(=O)Nc2ccc(C34CC5CC(CC(O)(C5)C3)C4)cc2)cc1OC`: the activation was 16.6% (active).
Under `Cc1cc(O)c(NC(=O)c2ccc(C)c([N+](=O)[O-])c2)cc1C` stands 7.82% (active).
The same measure for `C/C(CC(=O)NC(C)(C)C)=N\NC(=O)c1ccco1`: 1.25%.
Under `CCCn1c(=O)c2ccccc2n2c(SCC(=O)/C(C#N)=C(\C)N)nnc12` stands -0.93%; under `C1=C(CCNc2ncnc3c2cnn3-c2ccccc2)CCCC1`, 14.9% (active).
For the molecule `Cc1cc(C)nc(Nc2n[nH]c(-c3ccccc3N)n2)n1`, the activation was 12.3% (active).
In the case of `Cc1c(NC(=O)CSc2cccc3cccnc23)c(=O)n(-c2ccccc2)n1C`, the activation is -2.03%.
Under `Cc1ccc(N/C=C/C(=O)c2ccccc2)cc1C` stands 6.49% (active); under `O=C(O)c1ccc(COc2c(F)c(F)cc(F)c2F)o1`, -0.39%; under `CC(C)CCNC(=O)c1ccc2c(Cl)c3c(nc2c1)CCC3`, 9.88% (active).
On to `c1ccc2cc3c(NCCN4CCOCC4)ccnc3cc2c1`, for which the activation is 0.84%.
With `Cc1ccc(O)c(CNc2nc3ccccc3n2C)c1`, the activation was 1.49%.
Consider `O=C(NCC1CCCO1)c1cc2c(s1)CCCC2` (stereo not drawn), for which the activation was 10.9% (active).
The same measure for `O=C(c1cc(-c2ccc(O)cc2)on1)N1CCOCC1`: 6.96% (active); for `O=C(Nc1cc(=O)[nH]c2ncnn12)c1ccccc1Cl`: 0.46%.
Take `Cc1cccc(CSc2ccc(-c3cccs3)nn2)c1`: the activation is 3.46%.
Take `COc1ccc(C(=O)Nc2ccc3c(c2)OCO3)cc1OC`: the activation is 10.2% (active).
As for `COc1cccc(-c2nc3cc(C)ccc3o2)c1`, the activation was 3.74%.
Take `O=c1c2c(nc3n1CCCCC3)sc1c(O)cccc12`: the activation was 6.75% (active).
In the case of `CCOc1cccc2c1OC1(CCCCC1)N1N=C(c3cccnc3)CC21` (stereo not drawn), the activation was 0.45%.
Under `COC(=O)c1sc(-c2ccc(C(C)(C)C)cc2)cc1NC(=O)/C=C/C(=O)O` stands 4.46%; under `COc1cccc(C(=O)Nc2cc3c(cc2Br)OCCCO3)c1`, 9.44% (active); under `COc1cccc(OCCOc2cccc(/C=N/n3cnnc3)c2)c1`, 6.43% (active).
Turning to `CCc1ccc[n+](-c2nc([O-])sc2C=O)c1`, the activation was 0.22%.
The same measure for `Cc1cc(-c2n[nH]c(=S)n2/N=C/C(Br)=C/c2ccccc2)n[nH]1`: 4.37%; for `CC(C)(C)c1ccc(NC(=O)NCc2ccco2)cc1`: 0.6%; for `O=C(c1cc(-c2ccccc2O)on1)N1CCCC1`: 9.74% (active).
As for `Cc1ccc(-n2c(SCC(=O)N3CCC(C(=O)O)CC3)nc3ccccc3c2=O)cc1C`, the activation is 4.53%.
Under `CC(=O)Nc1cc(-c2ccc(N3CCN(C)CC3)cc2)cn2c(-c3ccc(F)cc3)cnc12` stands 1.59%; under `CN(C)c1nc(=Nc2cccc(Cl)c2)ss1`, 1.47%; under `COc1c(O)cc2oc(-c3ccc(O)c(O)c3)cc(=O)c2c1O`, 12.4% (active).
The same measure for `COc1cc(CN2CCC(C(N)=O)CC2)ccc1OCc1ccccc1`: 8.4% (active); for `COc1ccc(-c2cc3ncccc3cn2)cc1`: 9.76% (active); for `CCC(C)N(C)C1CCN(C(=S)Nc2ccc(OC)cc2)CC1` (stereo not drawn): 1.62%.
In the case of `CC(=O)c1sc(NC(=O)c2ccc(C)cc2)nc1C`, the activation was 8.83% (active).
As to `Cn1c2ccc(F)cc2c2nnc(NN)nc21`, the activation was 0.75%.
Under `COC(=O)c1ccc(NCc2cc(O)ccc2O)cc1` stands 5.14% (active); under `Cc1cc(C(=O)NNC(=S)Nc2ccccc2C)cs1`, 8.68% (active); under `Cc1cc(-n2cnc(-c3cn(C)nc3C)n2)no1`, 2.79%.
The same measure for `COc1cccc(C(=O)Nc2nc3ccc(S(C)(=O)=O)cc3s2)c1`: 5.21% (active); for `C=C1C(=O)[C@]23C[C@H]1CCC2[C@@]1(C)C(C[C@@H]3O)[C@](C)(C(=O)O)CC[C@@H]1O` (stereo partly drawn): 1.65%.
